Source: ChEMBL document CHEMBL3351969, “Chalcone based azacarboline analogues as novel antitubulin agents: design, synthesis, biological evaluation and molecular modelling studies” (Eur J Med Chem, 2014)
Activity calls are given as the source filed them. The rule behind the calls is not given here.

Key:
COLO 205 [1] = test: Cytotoxicity against human COLO205 cells assessed as growth inhibition at 50 uM after 48 hrs by sulforhodamine B assay; type: functional; settings: for inhibition of growth at 50 µM: COLO 205, 48 h, read-out: GI
Procedure, shortened: (§1)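 Single-point SRB screen at 50 µM. Cells were seeded and grown 24 h at 37°C in a CO2 incubator, then exposed to compound in complete medium for 48 h. Cells were fixed with 50% TCA for 1 h at 4°C, water-washed, and stained with 0.4% SRB in 1% acetic acid for 30 min. After 1% TCA washes, dye was dissolved in Tris-HCl (0.01 M, pH 10.4) and OD read at 540 nm.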

A549 = test: Cytotoxicity against human A549 cells assessed as growth inhibition at 50 uM after 48 hrs by sulforhodamine B assay; type: functional; settings: for inhibition of growth at 50 µM: A549, 48 h, read-out: GI; procedure, shortened: as §1
HCT-116 = test: (§2) Cytotoxicity against human HCT116 cells assessed as growth inhibition at 50 uM after 48 hrs by sulforhodamine B assay; type: functional; procedure, shortened: as §1
THP-1 [2] = test: Cytotoxicity against human THP1 cells assessed as growth inhibition at 50 uM after 48 hrs by sulforhodamine B assay; type: functional; settings: for inhibition of growth at 50 µM: THP-1, 48 h, read-out: GI; procedure, shortened: as §1
[3] = as §2; type: functional; settings: HCT-116, 48 h, read-out: GI; procedure, shortened: as §1
COLO 205 [4] = test: Cytotoxicity against human COLO205 cells assessed as growth inhibition after 48 hrs by sulforhodamine B assay; type: functional, cell-based; settings: COLO 205, 48 h
Procedure, shortened: (§3)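 SRB growth assay with compound dilutions over several concentrations. Cells were pre-grown 24 h at 37°C in a CO2 incubator, then exposed for 48 h. Cells were fixed with 50% TCA (1 h, 4°C) and stained with 0.4% SRB in 1% acetic acid for 30 min. Bound dye was solubilised in 0.01 M Tris-HCl (pH 10.4) and read at 540 nm. Percent inhibition versus untreated (blank-subtracted) was used to calculate IC50.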

[5] = Cytotoxicity against human HCT116 cells assessed as growth inhibition after 48 hrs by sulforhodamine B assay; type: functional, cell-based; settings: HCT-116, 48 h; procedure, shortened: as §3
THP-1 [6] = test: Cytotoxicity against human THP1 cells assessed as growth inhibition after 48 hrs by sulforhodamine B assay; type: functional, cell-based; settings: THP-1, 48 h; procedure, shortened: as §3

Row | SMILES | inhibition of growth at 50 µM (COLO 205 [1]) | growth inhibition (GI) (A549) | growth inhibition (GI) (HCT-116) | inhibition of growth at 50 µM (THP-1 [2]) | inhibition of growth at 50 µM (A549) | inhibition of growth at 50 µM [3] | growth inhibition (GI) (COLO 205 [1]) | IC50 (COLO 205 [4]) | IC50 [5] | IC50 (THP-1 [6]) | growth inhibition (GI) (THP-1 [2])
1 | COc1ccc(-c2cc3c4c(I)cccc4n(C(C)=O)c3nn2)cc1 | 9% | inactive | inactive | 22% |  |  |  |  |  |  | 
2 | COc1cc(-c2cc3c4c(I)cccc4n(C(C)=O)c3nn2)cc(OC)c1OC | 24% |  |  | 40% | 19% | 23% |  |  |  |  | 
3 | CC(=O)n1c2ccccc2c2cc(-c3ccc(F)cc3)nnc21 | 40% | inactive |  | 42% |  | 36% |  |  |  |  | 
4 | CC(=O)n1c2ccccc2c2cc(-c3ccc(Br)cc3)nnc21 | 20% | inactive |  | 25% |  | 24% |  |  |  |  | 
5 | CC(=O)Nc1ccccc1-c1cc2c3ccccc3n(C(C)=O)c2nn1 | 50% | inactive |  | 51% |  | 49% |  |  |  |  | 
6 | CC(=O)Nc1cccc(-c2cc3c4ccccc4n(C(C)=O)c3nn2)c1 | 47% | inactive |  | 49% |  | 48% |  |  |  |  | 
7 | CC(=O)n1c2cccc(Cl)c2c2cc(-c3ccc([N+](=O)[O-])cc3)nnc21 |  | inactive | inactive | 14% |  |  | inactive |  |  |  | 
8 | CC(=O)n1c2cccc(I)c2c2cc(-c3ccc4ccccc4c3)nnc21 |  | inactive | inactive | 25% |  |  | inactive |  |  |  | 
9 | CC(=O)n1c2cccc(I)c2c2cc(-c3ccccc3)nnc21 |  | inactive | inactive | 20% |  |  | inactive |  |  |  | 
10 | COc1ccc(-c2cc3c4c(Br)cccc4n(C(C)=O)c3nn2)cc1 | 10% |  |  | 35% | 7% | 17% |  |  |  |  | 
11 | COc1ccc(-c2cc3c4ccccc4n(C(C)=O)c3nn2)cc1 | 72% |  |  | 81% | 10% | 72% |  | 6.63 µM | 5.23 µM | 3.45 µM | 
12 | CC(=O)n1c2cccc(I)c2c2cc(-c3cccc4ccccc34)nnc21 |  | inactive | inactive | 29% |  |  | inactive |  |  |  | 
13 | CC(=O)n1c2cccc(I)c2c2cc(-c3ccc([N+](=O)[O-])cc3)nnc21 |  | inactive | inactive |  |  |  | inactive |  |  |  | inactive
14 | CC(=O)n1c2cccc(Br)c2c2cc(-c3ccc([N+](=O)[O-])cc3)nnc21 |  | inactive | inactive |  |  |  | inactive |  |  |  | inactive
15 | CC(=O)n1c2cccc(Br)c2c2cc(-c3ccc(Br)cc3)nnc21 |  | inactive | inactive |  |  |  | inactive |  |  |  | inactive
16 | CC(=O)n1c2ccccc2c2cc(-c3ccc([N+](=O)[O-])cc3)nnc21 | 17% | inactive |  | 19% |  | 19% |  |  |  |  | 
17 | CC(=O)n1c2cccc(Cl)c2c2cc(-c3ccccc3)nnc21 | 22% | inactive |  | 50% |  | 29% |  |  |  |  | 
18 | CC(=O)n1c2cc(Br)cc(Br)c2c2cc(-c3cccc4ccccc34)nnc21 |  | inactive | inactive | 24% |  |  | inactive |  |  |  | 
19 | CC(=O)n1c2cccc(Cl)c2c2cc(-c3ccc[nH]3)nnc21 | 34% |  |  | 53% | 16% | 37% |  |  |  |  | 
20 | CC(=O)n1c2cccc(Br)c2c2cc(-c3ccc4ccccc4c3)nnc21 | 14% |  |  | 40% | 8% | 18% |  |  |  |  | 

Row | SMILES | inhibition of growth at 50 µM (COLO 205 [1]) | growth inhibition (GI) (A549) | growth inhibition (GI) (HCT-116) | inhibition of growth at 50 µM (THP-1 [2]) | inhibition of growth at 50 µM (A549) | inhibition of growth at 50 µM [3] | growth inhibition (GI) (COLO 205 [1]) | IC50 (COLO 205 [4]) | IC50 [5] | IC50 (THP-1 [6]) | growth inhibition (GI) (THP-1 [2])
21 | CC(=O)n1c2cccc(Br)c2c2cc(-c3ccccc3)nnc21 |  | inactive | inactive | 27% |  |  | inactive |  |  |  | 
22 | CC(=O)n1c2ccccc2c2cc(-c3ccccc3)nnc21 | 64% |  |  | 71% | 10% | 66% |  | 8.11 µM | 7.77 µM | 5.75 µM | 
23 | COc1cc(-c2cc3c4c(Cl)cccc4n(C(C)=O)c3nn2)cc(OC)c1OC | 59% | inactive |  | 77% |  | 66% |  | 17 µM | 15.7 µM | 13.4 µM | 
24 | CC(=O)n1c2cccc(I)c2c2cc(-c3ccc(Br)cc3)nnc21 |  | inactive | inactive |  |  |  | inactive |  |  |  | inactive
25 | CC(=O)n1c2cccc(I)c2c2cc(-c3ccc(Cl)cc3)nnc21 |  | inactive | inactive |  |  |  | inactive |  |  |  | inactive
26 | CC(=O)n1c2cccc(Br)c2c2cc(-c3ccc(Cl)cc3)nnc21 |  | inactive | inactive |  |  |  | inactive |  |  |  | inactive
27 | CC(=O)n1c2cccc(Cl)c2c2cc(-c3ccc(Cl)cc3)nnc21 | 12% |  |  | 19% | 5% | 17% |  |  |  |  | 
28 | COc1ccc(-c2cc3c4c(Br)cccc4n(C(C)=O)c3nn2)cc1OC | 21% |  |  | 51% | 11% | 23% |  |  |  |  | 
29 | CC(=O)n1c2cccc(Cl)c2c2cc(-c3ccc4ccccc4c3)nnc21 | 41% |  |  | 68% | 19% | 45% |  | 17.6 µM | 16.2 µM | 14 µM | 
30 | CC(=O)n1c2cccc(Br)c2c2cc(-c3cccc4ccccc34)nnc21 | 12% |  |  | 44% | 9% | 18% |  |  |  |  | 
31 | COc1ccc(-c2cc3c4c(I)cccc4n(C(C)=O)c3nn2)cc1OC | 14% |  |  | 33% | 11% | 13% |  |  |  |  | 
32 | CC(=O)n1c2cc(Br)cc(Br)c2c2cc(-c3ccc4ccccc4c3)nnc21 |  | inactive | inactive | 26% |  |  | inactive |  |  |  | 
33 | CC(=O)n1c2ccccc2c2cc(-c3cccs3)nnc21 | 69% |  |  | 76% | 10% | 71% |  | 7.15 µM | 6.17 µM | 4.31 µM | 
34 | CC(=O)n1c2cc(Br)cc(Br)c2c2cc(-c3ccc(F)cc3)nnc21 |  | inactive | inactive |  |  |  | inactive |  |  |  | inactive
35 | CC(=O)n1c2cc(Br)cc(Br)c2c2cc(-c3ccc(Br)cc3)nnc21 |  | inactive | inactive |  |  |  | inactive |  |  |  | inactive
36 | CC(=O)n1c2ccccc2c2cc(-c3ccc(Cl)cc3)nnc21 | 35% | inactive |  | 39% |  | 35% |  |  |  |  | 
37 | COc1ccc(-c2cc3c4c(Cl)cccc4n(C(C)=O)c3nn2)cc1OC | 54% | inactive |  | 71% |  | 49% |  | 17.2 µM | 15.8 µM | 13.8 µM | 
38 | COc1cc(-c2cc3c4c(Br)cccc4n(C(C)=O)c3nn2)cc(OC)c1OC | 36% |  |  | 59% | 17% | 43% |  |  |  |  | 
39 | CC(=O)n1c2cccc(Cl)c2c2cc(-c3ccc(Br)cc3)nnc21 | 10% | inactive | inactive | 15% |  |  |  |  |  |  | 
40 | CC(=O)n1c2cc(Br)cc(Br)c2c2cc(-c3ccccc3)nnc21 |  | inactive | inactive | 21% |  |  | inactive |  |  |  | 
